From ChEMBL document CHEMBL3632459, “Synthesis and evaluation of aporphine analogs containing C1 allyl isosteres at the h5-HT(2A) receptor” (Bioorg Med Chem Lett, 2015)
One block for each molecule: values may come before it.

What was measured:
Homo sapiens = organism: Homo sapiens; experiment: Selectivity ratio of Ke(app) for adrenergic alpha1A receptor (unknown origin) to Ke(app) for human 5-HT2A receptor
Method in brief: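 Ratio of apparent Ke values from matched FLIPR calcium functional assays at human 5-HT2A and at α1A receptors. Compounds were screened at 10 μM. Ke was taken from the rightward EC50 shift of an 8-point half-log agonist curve (5-HT at 5-HT2A) with one antagonist concentration, Ke = [L]/(DR−1). Values are means of ≥2 triplicate experiments.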

[1] = biological target: Mu-type opioid receptor (Homo sapiens) (UniProt P35372); experiment: Displacement of [3H]-DAMGO from recombinant human mu opioid receptor at 10 uM after […] by Microbeta scintillation counting analysis relative to control
Mu-type opioid receptor (Homo sapiens), sequence (P35372 whole entry): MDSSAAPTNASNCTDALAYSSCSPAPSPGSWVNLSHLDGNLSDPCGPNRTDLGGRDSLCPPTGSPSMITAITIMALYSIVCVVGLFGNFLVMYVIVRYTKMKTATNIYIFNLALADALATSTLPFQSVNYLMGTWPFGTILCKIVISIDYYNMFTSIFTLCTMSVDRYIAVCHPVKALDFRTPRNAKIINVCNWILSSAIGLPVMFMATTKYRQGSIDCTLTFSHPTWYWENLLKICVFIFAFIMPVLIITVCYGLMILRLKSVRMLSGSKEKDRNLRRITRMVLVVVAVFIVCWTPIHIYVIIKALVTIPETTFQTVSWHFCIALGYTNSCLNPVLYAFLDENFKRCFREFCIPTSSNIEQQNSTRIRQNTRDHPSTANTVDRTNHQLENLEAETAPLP

[2] = biological target: Alpha-2B adrenergic receptor (Homo sapiens, UniProt P18089); experiment: Displacement of [3H]-Clonidine from recombinant human adrenergic alpha2B receptor after […] by Microbeta scintillation counting analysis
Alpha-2B adrenergic receptor, sequence (P18089 whole entry): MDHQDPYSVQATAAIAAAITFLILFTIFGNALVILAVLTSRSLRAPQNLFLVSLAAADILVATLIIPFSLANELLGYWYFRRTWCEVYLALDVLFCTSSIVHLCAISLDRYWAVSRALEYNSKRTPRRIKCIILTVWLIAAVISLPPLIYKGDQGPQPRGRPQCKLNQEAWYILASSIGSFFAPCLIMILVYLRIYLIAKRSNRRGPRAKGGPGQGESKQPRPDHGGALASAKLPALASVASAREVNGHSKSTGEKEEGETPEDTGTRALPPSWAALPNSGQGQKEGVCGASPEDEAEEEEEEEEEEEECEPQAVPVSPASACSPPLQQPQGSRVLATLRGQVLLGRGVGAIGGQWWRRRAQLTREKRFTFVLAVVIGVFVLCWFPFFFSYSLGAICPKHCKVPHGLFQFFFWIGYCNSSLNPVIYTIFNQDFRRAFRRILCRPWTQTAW

[3] = biological target: 5-hydroxytryptamine receptor 7 (Homo sapiens, UniProt P34969); experiment: Displacement of [3H]-LSD from recombinant human 5-HT7 receptor after […] by Microbeta scintillation counting analysis
5-hydroxytryptamine receptor 7, sequence (P34969 whole entry): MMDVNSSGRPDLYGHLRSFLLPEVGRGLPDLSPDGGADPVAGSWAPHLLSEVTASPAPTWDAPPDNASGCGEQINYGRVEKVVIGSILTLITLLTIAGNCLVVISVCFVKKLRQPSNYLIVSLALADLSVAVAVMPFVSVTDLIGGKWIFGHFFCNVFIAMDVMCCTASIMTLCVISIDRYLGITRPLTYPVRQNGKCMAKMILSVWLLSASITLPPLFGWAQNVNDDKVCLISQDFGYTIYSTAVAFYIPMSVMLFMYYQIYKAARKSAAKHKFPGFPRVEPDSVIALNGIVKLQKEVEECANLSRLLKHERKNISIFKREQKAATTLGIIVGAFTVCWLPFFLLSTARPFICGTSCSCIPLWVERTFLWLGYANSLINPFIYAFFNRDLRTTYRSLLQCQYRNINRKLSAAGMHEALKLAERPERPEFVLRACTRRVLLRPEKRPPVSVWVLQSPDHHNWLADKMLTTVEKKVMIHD

[4] = biological target: Beta-1 adrenergic receptor (Homo sapiens) (UniProt P08588); experiment: Displacement of [3H]-Iodopindolol from recombinant human adrenergic beta1 receptor at 10 uM after […] by Microbeta scintillation counting analysis relative to control
[5] = biological target: Histamine H4 receptor (Homo sapiens) (UniProt Q9H3N8); experiment: Displacement of [3H]-Histamine from recombinant human histamine H4 receptor at 10 uM after […] by Microbeta scintillation counting analysis relative to control
[6] = biological target: Muscarinic acetylcholine receptor M2 (Homo sapiens) (UniProt P08172); experiment: Displacement of [3H]-QNB from recombinant human muscarinic M2 receptor at 10 uM after […] by Microbeta scintillation counting analysis relative to control
[7] = biological target: Muscarinic acetylcholine receptor M5 (Homo sapiens, UniProt P08912); experiment: Displacement of [3H]-Tiotidine from recombinant human muscarinic M5 receptor after […] by Microbeta scintillation counting analysis
D(1A) dopamine receptor = D(1A) dopamine receptor (Homo sapiens, UniProt P21728); experiment: Displacement of [3H]-[…] from recombinant human dopamine D1 receptor after […] by Microbeta scintillation counting analysis
D(1A) dopamine receptor, sequence (P21728 whole entry): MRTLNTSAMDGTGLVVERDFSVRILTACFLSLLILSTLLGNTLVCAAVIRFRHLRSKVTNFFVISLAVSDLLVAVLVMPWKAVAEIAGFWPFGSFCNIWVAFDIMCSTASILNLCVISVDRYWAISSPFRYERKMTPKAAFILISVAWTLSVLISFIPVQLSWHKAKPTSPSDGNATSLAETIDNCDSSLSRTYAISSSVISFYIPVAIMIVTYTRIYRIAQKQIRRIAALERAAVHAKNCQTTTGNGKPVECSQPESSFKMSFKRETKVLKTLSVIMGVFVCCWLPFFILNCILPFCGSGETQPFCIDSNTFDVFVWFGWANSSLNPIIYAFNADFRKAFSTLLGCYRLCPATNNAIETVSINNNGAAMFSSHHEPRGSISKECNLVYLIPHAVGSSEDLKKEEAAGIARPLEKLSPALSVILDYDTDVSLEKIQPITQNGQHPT

[8] = biological target: Alpha-1B adrenergic receptor (Homo sapiens) (UniProt P35368); experiment: Displacement of [3H]-Prazosin from recombinant human adrenergic alpha1B receptor at 10 uM after […] by Microbeta scintillation counting analysis relative to control
[9] = biological target: Muscarinic acetylcholine receptor M3 (Homo sapiens) (UniProt P20309); experiment: Displacement of [3H]-QNB from recombinant human muscarinic M3 receptor at 10 uM after […] by Microbeta scintillation counting analysis relative to control
Muscarinic acetylcholine receptor M3 (Homo sapiens), sequence (P20309 whole entry, looked up): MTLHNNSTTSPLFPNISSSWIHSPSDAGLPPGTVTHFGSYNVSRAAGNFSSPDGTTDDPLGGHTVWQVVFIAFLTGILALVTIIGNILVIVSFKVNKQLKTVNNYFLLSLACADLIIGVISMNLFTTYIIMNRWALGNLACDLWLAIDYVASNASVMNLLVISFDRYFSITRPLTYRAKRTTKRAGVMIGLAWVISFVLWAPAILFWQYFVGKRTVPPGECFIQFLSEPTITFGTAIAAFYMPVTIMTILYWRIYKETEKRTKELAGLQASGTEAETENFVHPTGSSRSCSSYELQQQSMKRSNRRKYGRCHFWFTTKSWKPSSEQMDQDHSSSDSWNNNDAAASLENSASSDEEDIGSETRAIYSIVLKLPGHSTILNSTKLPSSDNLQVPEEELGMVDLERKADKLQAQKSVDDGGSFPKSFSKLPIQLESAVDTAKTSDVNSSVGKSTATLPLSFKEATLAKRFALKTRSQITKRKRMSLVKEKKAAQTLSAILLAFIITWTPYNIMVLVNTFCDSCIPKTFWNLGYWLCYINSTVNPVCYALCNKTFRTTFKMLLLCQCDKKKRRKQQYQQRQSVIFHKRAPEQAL

[10] = biological target: Alpha-2C adrenergic receptor (Homo sapiens, UniProt P18825); experiment: Displacement of [3H]-Clonidine from recombinant human adrenergic alpha2C receptor after […] by Microbeta scintillation counting analysis
[11] = biological target: Muscarinic acetylcholine receptor M1 (Homo sapiens) (UniProt P11229); experiment: Displacement of [3H]-QNB from recombinant human muscarinic M1 receptor at 10 uM after […] by Microbeta scintillation counting analysis relative to control
[12] = biological target: Histamine H1 receptor (Homo sapiens) (UniProt P35367); experiment: Displacement of [3H]-Pyrilamine from recombinant human histamine H1 receptor at 10 uM after […] by Microbeta scintillation counting analysis relative to control
[13] = biological target: Beta-3 adrenergic receptor (Homo sapiens) (UniProt P13945); experiment: Displacement of [3H]-Iodopindolol from recombinant human adrenergic beta3 receptor at 10 uM after […] by Microbeta scintillation counting analysis relative to control
Rattus norvegicus = organism: Rattus norvegicus; experiment: Displacement of [3H]-Flunitrazepam from rat brain Benzodiazepine receptor at 10 uM after […] by Microbeta scintillation counting analysis relative to control
D(3) dopamine receptor = D(3) dopamine receptor (Homo sapiens, UniProt P35462); experiment: Displacement of [3H]-N-methylspiperone from recombinant human dopamine D3 receptor after […] by Microbeta scintillation counting analysis
[14] = biological target: 5-hydroxytryptamine receptor 1B (Homo sapiens, UniProt P28222); experiment: Displacement of [3H]-[…] from recombinant human 5-HT1B receptor after […] by Microbeta scintillation counting analysis
[15] = biological target: Delta-type opioid receptor (Homo sapiens) (UniProt P41143); experiment: Displacement of [3H]-DADLE from recombinant human delta opioid receptor at 10 uM after […] by Microbeta scintillation counting analysis relative to control
[16] = biological target: D(1B) dopamine receptor (Homo sapiens) (UniProt P21918); experiment: Displacement of [3H]-[…] from recombinant human dopamine D5 receptor at 10 uM after […] by Microbeta scintillation counting analysis relative to control
D(1B) dopamine receptor (Homo sapiens), sequence (P21918 whole entry): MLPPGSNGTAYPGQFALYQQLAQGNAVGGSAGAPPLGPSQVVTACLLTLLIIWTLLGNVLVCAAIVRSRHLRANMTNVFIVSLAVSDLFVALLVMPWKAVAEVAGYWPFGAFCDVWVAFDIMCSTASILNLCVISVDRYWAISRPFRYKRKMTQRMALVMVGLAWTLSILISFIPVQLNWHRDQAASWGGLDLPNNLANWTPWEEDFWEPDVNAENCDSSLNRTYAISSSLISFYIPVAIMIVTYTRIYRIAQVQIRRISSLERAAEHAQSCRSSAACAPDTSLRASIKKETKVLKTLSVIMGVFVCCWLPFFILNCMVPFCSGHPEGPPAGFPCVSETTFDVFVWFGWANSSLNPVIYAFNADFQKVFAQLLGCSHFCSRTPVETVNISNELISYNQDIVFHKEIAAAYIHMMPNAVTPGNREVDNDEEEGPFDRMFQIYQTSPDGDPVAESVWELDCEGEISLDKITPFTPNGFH

Translocator protein = Translocator protein (Homo sapiens, UniProt P30536); experiment: Displacement of [3H]-PK11195 from recombinant human PBR after […] by Microbeta scintillation counting analysis
Translocator protein, sequence (P30536 whole entry): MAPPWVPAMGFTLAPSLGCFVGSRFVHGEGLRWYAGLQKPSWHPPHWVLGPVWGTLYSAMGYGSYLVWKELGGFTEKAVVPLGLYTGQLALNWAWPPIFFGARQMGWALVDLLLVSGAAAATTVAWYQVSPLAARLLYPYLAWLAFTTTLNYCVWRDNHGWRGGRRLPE

[17] = biological target: Sodium-dependent noradrenaline transporter (Homo sapiens) (UniProt P23975); experiment: Displacement of [3H]-Nisoxetine from recombinant human NET at 10 uM after […] by Microbeta scintillation counting analysis relative to control
Sodium-dependent noradrenaline transporter (Homo sapiens), sequence (P23975 whole entry): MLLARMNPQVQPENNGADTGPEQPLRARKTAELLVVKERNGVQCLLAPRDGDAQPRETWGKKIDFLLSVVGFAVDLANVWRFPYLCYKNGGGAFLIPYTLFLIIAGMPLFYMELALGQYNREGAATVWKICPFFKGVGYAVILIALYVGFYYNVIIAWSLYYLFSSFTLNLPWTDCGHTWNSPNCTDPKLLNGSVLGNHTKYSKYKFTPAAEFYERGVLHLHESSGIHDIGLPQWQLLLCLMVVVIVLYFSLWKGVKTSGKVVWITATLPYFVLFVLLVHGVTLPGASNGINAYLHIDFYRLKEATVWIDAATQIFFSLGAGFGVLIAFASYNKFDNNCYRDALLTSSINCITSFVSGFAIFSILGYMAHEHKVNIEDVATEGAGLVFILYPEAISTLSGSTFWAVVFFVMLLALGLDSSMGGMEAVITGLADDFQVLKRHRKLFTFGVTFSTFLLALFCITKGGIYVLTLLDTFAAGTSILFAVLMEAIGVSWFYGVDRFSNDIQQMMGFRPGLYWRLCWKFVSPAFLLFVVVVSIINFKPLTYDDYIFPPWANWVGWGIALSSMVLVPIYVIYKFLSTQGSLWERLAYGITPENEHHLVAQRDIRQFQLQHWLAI

[18] = biological target: Muscarinic acetylcholine receptor M4 (Homo sapiens) (UniProt P08173); experiment: Displacement of [3H]-QNB from recombinant human muscarinic M4 receptor at 10 uM after […] by Microbeta scintillation counting analysis relative to control
[19] = biological target: 5-hydroxytryptamine receptor 3A (Homo sapiens, UniProt P46098); experiment: Displacement of [3H]-LY278584 from recombinant human 5-HT3 receptor after […] by Microbeta scintillation counting analysis
[20] = biological target: D(2) dopamine receptor (Homo sapiens) (UniProt P14416); experiment: Displacement of [3H]-N-methylspiperone from recombinant human dopamine D2 receptor at 10 uM after […] by Microbeta scintillation counting analysis relative to control
D(2) dopamine receptor (Homo sapiens), sequence (P14416 whole entry): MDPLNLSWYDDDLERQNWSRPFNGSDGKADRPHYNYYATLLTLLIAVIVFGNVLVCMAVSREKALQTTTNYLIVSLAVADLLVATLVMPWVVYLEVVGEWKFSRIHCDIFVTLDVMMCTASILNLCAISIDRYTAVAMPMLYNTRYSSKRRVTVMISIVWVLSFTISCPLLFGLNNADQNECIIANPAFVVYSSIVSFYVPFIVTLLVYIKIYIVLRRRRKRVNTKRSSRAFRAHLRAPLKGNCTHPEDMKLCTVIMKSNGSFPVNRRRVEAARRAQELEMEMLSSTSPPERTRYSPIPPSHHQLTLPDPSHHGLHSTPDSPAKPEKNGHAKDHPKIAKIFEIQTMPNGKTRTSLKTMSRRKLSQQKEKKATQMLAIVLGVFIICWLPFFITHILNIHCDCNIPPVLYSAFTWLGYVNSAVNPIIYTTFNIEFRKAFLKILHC

[21] = biological target: 5-hydroxytryptamine receptor 2B (Homo sapiens, UniProt P41595); experiment: Displacement of [3H]-LSD from recombinant human 5-HT2B receptor after […] by Microbeta scintillation counting analysis
[22] = biological target: 5-hydroxytryptamine receptor 1E (Homo sapiens, UniProt P28566); experiment: Displacement of [3H]-5-HT from recombinant human 5-HT1E receptor after […] by Microbeta scintillation counting analysis
[23] = biological target: Alpha-1A adrenergic receptor (Homo sapiens) (UniProt P35348); experiment: Displacement of [3H]-Prazosin from recombinant human adrenergic alpha1A receptor at 10 uM after […] by Microbeta scintillation counting analysis relative to control
[24] = biological target: Alpha-1D adrenergic receptor (Homo sapiens) (UniProt P25100); experiment: Inhibition of recombinant human adrenergic alpha1D receptor at 10 uM after […] by Microbeta scintillation counting analysis relative to control
[25] = biological target: 5-hydroxytryptamine receptor 1D (Homo sapiens, UniProt P28221); experiment: Displacement of [3H]-[…] from recombinant human 5-HT1D receptor after […] by Microbeta scintillation counting analysis
[26] = biological target: 5-hydroxytryptamine receptor 5A (Homo sapiens) (UniProt P47898); experiment: Displacement of [3H]-LSD from recombinant human 5-HT5A receptor at 10 uM after […] by Microbeta scintillation counting analysis relative to control
[27] = biological target: Beta-2 adrenergic receptor (Homo sapiens) (UniProt P07550); experiment: Displacement of [3H]-Iodopindolol from recombinant human adrenergic beta2 receptor at 10 uM after […] by Microbeta scintillation counting analysis relative to control
Beta-2 adrenergic receptor (Homo sapiens), sequence (P07550 whole entry, looked up): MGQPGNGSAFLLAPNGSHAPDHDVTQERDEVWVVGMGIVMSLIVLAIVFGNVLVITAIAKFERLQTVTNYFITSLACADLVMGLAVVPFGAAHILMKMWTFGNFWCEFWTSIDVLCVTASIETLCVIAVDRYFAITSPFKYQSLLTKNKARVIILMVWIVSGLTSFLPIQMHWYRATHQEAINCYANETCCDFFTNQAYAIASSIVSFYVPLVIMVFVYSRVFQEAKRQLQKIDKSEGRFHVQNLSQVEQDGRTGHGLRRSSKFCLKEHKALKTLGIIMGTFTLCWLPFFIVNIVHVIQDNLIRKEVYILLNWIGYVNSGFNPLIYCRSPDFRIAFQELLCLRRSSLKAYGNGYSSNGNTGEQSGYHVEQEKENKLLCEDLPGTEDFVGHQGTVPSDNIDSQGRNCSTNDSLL

Histamine H2 receptor = Histamine H2 receptor (Homo sapiens, UniProt P25021); experiment: Displacement of [3H]-Tiotidine from recombinant human histamine H2 receptor after […] by Microbeta scintillation counting analysis
[28] = biological target: GABA-A receptor; agonist GABA site (Homo sapiens) (UniProt P14867+P47870+P28472+P48169+P34903+P18505+P47869+P31644+Q16445); experiment: Displacement of [3H]-Muscimol from recombinant human GABAA receptor at 10 uM after […] by Microbeta scintillation counting analysis relative to control; format: protein-complex assay
Sigma 2 receptor = experiment: Displacement of [3H]-DTG from recombinant human sigma-2 receptor after […] by Microbeta scintillation counting analysis
[29] = biological target: D(4) dopamine receptor (Homo sapiens) (UniProt P21917); experiment: Displacement of [3H]-N-methylspiperone from recombinant human dopamine D4 receptor at 10 uM after […] by Microbeta scintillation counting analysis relative to control
D(4) dopamine receptor (Homo sapiens), sequence (P21917 whole entry): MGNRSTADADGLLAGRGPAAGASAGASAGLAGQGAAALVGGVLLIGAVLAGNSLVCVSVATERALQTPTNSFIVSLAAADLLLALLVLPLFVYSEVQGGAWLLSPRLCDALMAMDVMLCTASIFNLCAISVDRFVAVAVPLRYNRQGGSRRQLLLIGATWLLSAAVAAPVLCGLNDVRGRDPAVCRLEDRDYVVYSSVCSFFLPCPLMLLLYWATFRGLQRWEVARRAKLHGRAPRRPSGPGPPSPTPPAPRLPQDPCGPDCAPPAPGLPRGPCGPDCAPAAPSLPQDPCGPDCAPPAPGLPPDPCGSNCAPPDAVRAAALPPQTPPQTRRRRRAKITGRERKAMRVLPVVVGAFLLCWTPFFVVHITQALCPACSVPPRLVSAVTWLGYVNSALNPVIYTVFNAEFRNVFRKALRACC

[30] = biological target: Sodium-dependent serotonin transporter (Homo sapiens) (UniProt P31645); experiment: Displacement of [3H]-Citalopram from recombinant human SERT at 10 uM after […] by Microbeta scintillation counting analysis relative to control
[31] = biological target: Histamine H3 receptor (Homo sapiens) (UniProt Q9Y5N1); experiment: Displacement of [3H]-alpha-methylhistamine from recombinant human histamine H3 receptor at 10 uM after […] by Microbeta scintillation counting analysis relative to control
[32] = biological target: Kappa-type opioid receptor (Homo sapiens) (UniProt P41145); experiment: Displacement of [3H]-U69593 from recombinant human kappa opioid receptor at 10 uM after […] by Microbeta scintillation counting analysis relative to control
[33] = biological target: 5-hydroxytryptamine receptor 1A (Homo sapiens) (UniProt P08908); experiment: Displacement of [3H]-8-OH-DPAT from recombinant human 5-HT1A receptor at 10 uM after […] by Microbeta scintillation counting analysis relative to control

Compound: COc1cc2c3c(c1OCCOC(C)=O)-c1cc4c(cc1CC3N(C)CC2)OCO4 (stereo unspecified)
- Ratio Ke (Homo sapiens): 0.3

- inhibition [1]: < 50%
- Ki [2]: > 900 nM
- Ki [3]: > 900 nM
- inhibition [4]: < 50%
- inhibition [5]: < 50%
- inhibition [6]: < 50%
- Ki [7]: > 900 nM
- Ki (D(1A) dopamine receptor): > 900 nM
- inhibition [8]: < 50%
- inhibition [9]: < 50%
- Ki [10]: > 900 nM
- inhibition [11]: < 50%
- inhibition [12]: < 50%
- inhibition [13]: < 50%
- inhibition (Rattus norvegicus): < 50%
- Ki (D(3) dopamine receptor): > 900 nM
- Ki [14]: > 900 nM
- inhibition [15]: < 50%
- inhibition [16]: < 50%
- Ki (Translocator protein): > 900 nM
- Ratio Ke (Homo sapiens): > 1090
- inhibition [17]: < 50%
- inhibition [18]: < 50%
- Ki [19]: > 900 nM
- inhibition [20]: < 50%
- Ki [21]: > 900 nM
- Ki [22]: > 900 nM
- inhibition [23]: < 50%
- inhibition [24]: < 50%
- Ki [25]: > 900 nM
- inhibition [26]: < 50%
- inhibition [27]: < 50%
- Ki (Histamine H2 receptor): > 900 nM
- inhibition [28]: < 50%
- Ki (Sigma 2 receptor): > 300 nM
- inhibition [29]: < 50%
- inhibition [30]: < 50%
- inhibition [31]: < 50%
- inhibition [32]: < 50%
- inhibition [33]: < 50%
Compound: COc1cc2c3c(c1OCc1ccc(Br)cc1)-c1cc4c(cc1CC3N(C)CC2)OCO4 (stereo unspecified)
